Data set [1] has as its system Rattus norvegicus. The data set is described as follows: Effect on fatty acid composition in Wistar rat assessed as change in plasma MUFA level at dose equivalent to 250 umol of tetradecylthioacetic acid, po after 6 days. Format: functional.
Data set [2] relates to Liver. The data set is described as follows: Drug concentration in Wistar rat liver assessed as tetradecylthioacetic acid at dose equivalent to 85 umol of tetradecylthioacetic acid, po after 6 days. Format: ADME, organism-based. The conditions noted are these: in vivo, 144 h. The method, boiled down: (§1)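 Male Wistar rats were gavaged once daily for 6 days with compound in 0.5% CMC at 85 or 250 µmol TTA-equivalent per animal. Controls received palmitic acid. Liver was homogenized in 0.25 M sucrose/10 mM HEPES pH 7.4/1 mM EDTA at 0-4 °C. Lipids were extracted with chloroform:methanol 2:1 and spiked with 21:0 internal standard. Fatty acids were BF3-methanol transesterified and quantified as wt%. Values are mean ± SD, n=5.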

Data set [3] concerns Rattus norvegicus. The data set is described as follows: Decrease in plasma cholesterol level in po dosed Wistar rat after 6 days. Format: functional, organism-based. The method, boiled down: (§2)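 Male Wistar rats (170-210 g), housed in pairs with chow and water, were gavaged once daily for 6 days with test lipid in 0.5% (w/v) carboxymethylcellulose at 85 or 250 µmol TTA-equivalent per animal. Controls received palmitic acid in CMC. Plasma triacylglycerol and cholesterol were measured with an enzymatic kit, and liver levels were also determined. Values are mean ± SD, n=5 rats.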

Data set [4] has as its system Rattus norvegicus. The data set is described as follows: Effect on fatty acid composition in Wistar rat assessed as change in liver LCn-6/18:2 level at dose equivalent to 250 umol of tetradecylthioacetic acid, po after 6 days. Format: functional. The essentials: as §1
The test system of data set [5] is Rattus norvegicus. Nature of the data set: Decrease in plasma cholesterol level in Wistar rat at dose equivalent to 250 umol of tetradecylthioacetic acid, po after 6 days relative to control. Also on record: scale not given: the % may be the effect or the level left. Format: functional. The method, boiled down:
as §2

In data set [6] the test system is Rattus norvegicus. Nature of the data set: Plasma concentration in Wistar rat assessed as tetradecylthioacetic acid at dose equivalent to 250 umol of tetradecylthioacetic acid, po after 6 days. Format: ADME, organism-based. The conditions noted are these: in vivo, 144 h.
Data set [7] relates to Rattus norvegicus. Nature of the data set: Effect on fatty acid composition in Wistar rat assessed as change in plasma 18;2, n-6 level at dose equivalent to 250 umol of tetradecylthioacetic acid, po after 6 days. Format: functional.
In data set [8] the test system is Rattus norvegicus. The data set is described as follows: Effect on fatty acid composition in Wistar rat assessed as change in plasma 18;2, n-6 level at dose equivalent to 85 umol of tetradecylthioacetic acid, po after 6 days. Format: functional.
Data set [9] relates to Rattus norvegicus. The data set is described as follows: Induction of PPAR-alpha-regulated mitochondrial HMG-CoA synthase activity in Wistar rat at dose equivalent to 250 umol of tetradecylthioacetic acid, po after 6 days relative to control. Format: functional. The essentials:
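Wistar rats were gavaged daily for 6 days at 85 or 250 µmol TTA-equivalent in 0.5% CMC, with palmitic acid controls. HMG-CoA synthase activity was assayed in the liver postnuclear fraction by the Clinkenbeard method. Mean ± SD, 5 rats/group.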

In data set [10] the test system is Rattus norvegicus. The data set is described as follows: Effect on fatty acid composition in Wistar rat assessed as change in liver saturated fatty acid level at dose equivalent to 85 umol of tetradecylthioacetic acid, po after 6 days. Format: functional. The essentials:
as §1

The subject of data set [11] is Rattus norvegicus. The data set is described as follows: Effect on fatty acid composition in Wistar rat assessed as change in plasma PUFA level at dose equivalent to 250 umol of tetradecylthioacetic acid, po after 6 days. Format: functional.

1 compound from ChEMBL document CHEMBL1140904, “Synthesis and analysis of novel glycerolipids for the treatment of metabolic syndrome” (J Med Chem, 2009) can be followed below.

For `CCCCCCCCCCCCCCSCC(=O)OC[C@H](COP(=O)([O-])OCC[N+](C)(C)C)OC(=O)CSCCCCCCCCCCCCCC` [PHOSPHATIDYLCHOLINE], the Activity in data set [1] is 21.62%; in data set [3], “Dose-dependent effect”; in data set [4] it was 3.49%; in [5], 60%; in data set [7] it was 17.97%; in [8] it was 19.52%. Moreover, the Activity in data set [10] was 39.67%; in [11], 1.86%. For the same compound, the Drug uptake amounted to 1.28% in [2], 3.34% in data set [2] (in the assay text read “equivalent to 250 umol” for “equivalent to 85 umol”) and 1.95% in [6]. Further, in data set [9], the “fold change (FC)” value was 4.
